From PubChem
Compounds with a hit are over-represented: about 2% of the library has one in this group of screens.
TRPML3 agonist: agonists of human TRPML3 channel; Q8TDD5; activation, % at 3 µM; hit rate 0.29% among 220,000; HEK293 TRPML3-YFP, Fluo-8 calcium fluorescence; 100% = the carbachol control signal;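 active means activation above its plate's cutoff, the mean activation of the plate's test wells plus 3 SD, cut at about 12% in these data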
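Material: HEK293 cells stably carrying human TRPML3-YFP; compound dosing: single dose, 3 µM final nominal compound, 0.3% DMSO final; incubation: 1-h 37 °C dye load, 5-s basal, 120-s post-compound reads; technique: Fluo-8 intracellular calcium fluorescence, excitation 470-495 nm, emission 515-575 nm; read-out basis: percent activation from peak-to-basal fluorescence ratio, scaled between DMSO and carbachol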
CRFR2-BP antag: blocks CRF-induced signaling of the CRF-BP/CRF-R2 complex; HEK293 CRF-R2/CRF-BP, CRF-induced calcium fluorescence; hit rate 0.59% among 350,000; inhibition, % at 11.8 µM;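 active means inhibition of the ligand-induced calcium signal above about 50% at the single tested concentration, limit read from the data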
CRFR2-BP ag: CRF-BP/CRF-R2 complex agonism | HEK293 CRF-R2/CRF-BP, calcium dye fluorescence (FLIPR); percent of saturating CRF peptide response | activation, % at 13.2 µM | hit rate 0.46% among 350,000;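 active means activation of at least 50%, plus an integration ratio under a set limit after plate pattern correction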
zfTRPN1 agonist: zebrafish TRPN1 (NompC) channel agonism | HEK293 zebrafish TRPN1-YFP, Fluo-8 calcium fluorescence; 100% = response to 87 µM carbachol | activation, % at 3 µM | hit rate 0.18% among 220,000;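 active means activation above its plate's cutoff, the mean activation of test wells on that plate plus 3 SD, cut at about 19% in these data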
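Material: zebrafish TRPN1-YFP in HEK293 cells. Doses: one dose of 3 µM, 0.3% DMSO. Incubation: dye 1 h 37 °C plus 30 min RT. Measured by: intracellular calcium fluorescence with Fluo-8.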
GPR7 antag: blocks human GPR7 receptor signaling; GPR7-expressing cells, fluorescence antagonist assay; inhibition, % at 4.4 µM; hit rate 1.1% among 290,000; AID 1861; in the data active means inhibition above about 16%, passing the limit was not always enough;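 further: cells stimulated with the agonist NPW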
Target sequence (P48145 whole entry, looked up): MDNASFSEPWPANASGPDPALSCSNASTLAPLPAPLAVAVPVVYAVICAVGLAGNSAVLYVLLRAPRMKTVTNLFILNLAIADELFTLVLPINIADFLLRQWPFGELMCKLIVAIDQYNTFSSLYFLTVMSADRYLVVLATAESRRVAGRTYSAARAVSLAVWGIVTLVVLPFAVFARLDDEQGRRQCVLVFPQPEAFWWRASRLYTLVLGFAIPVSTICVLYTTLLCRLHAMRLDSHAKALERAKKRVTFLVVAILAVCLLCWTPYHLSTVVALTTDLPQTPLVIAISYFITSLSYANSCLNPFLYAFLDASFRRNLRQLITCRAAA
Hits are given with their value; - = inactive; . = no result shown.

SMILES	TRPML3 agonist	CRFR2-BP antag	CRFR2-BP ag	zfTRPN1 agonist	GPR7 antag
CN(C(=O)c1cccc(NC(=O)Cc2ccc(NC(=O)C3CCCN(C(=O)CCc4ccccc4)C3)cc2)c1)C1CC1 (configuration not stated)	.	-	-	.	.
CCN1/C(=C/c2ccc3cc(C)ccc3[n+]2CC)Sc2cc(C)ccc21	12.7	-	131.4	33.0	-
CCOc1ccccc1NC(=O)c1cc(=O)c2ccccc2o1	.	-	-	.	-
Cc1ccc(-n2ncc(Cl)c2C(=O)NCc2ccccc2)cc1	.	-	-	.	-
O=C(Nc1cc(S(=O)(=O)Nc2ccccc2Cl)ccc1O)c1ccc(F)cc1F	.	-	-	.	.
CCCCNc1nc(CC)c2c(c1C#N)CCCC2	-	60.5	-	-	-
N#C/C(=C\c1coc2ccc(O)cc2c1=O)C(=O)Nc1nc2ccccc2s1	64	-	235	222	-
CC1(C)CC(=O)C=C(NC2CCCCCC2)C1	-	-	-	-	15
CC(NS(=O)(=O)CCNC(=O)c1ccccc1)c1ccccc1 (configuration not stated)	.	-	-	.	.
Cc1ccc(C)c(NC(=O)COC(=O)c2c(C)nn(-c3ccccc3)c2C)c1	.	-	-	.	.
CC(=O)c1ccc(NC(=O)CCc2nnc3ccc(N4CCC5(CC4)OCCO5)nn23)cc1	.	65	-	.	-
CCOc1ccc(N(CC(=O)N/N=C/c2ccccn2)S(=O)(=O)c2ccc(Cl)cc2)cc1	.	-	-	.	-
CCN1C[C@@H]2[C@@H]3C(=O)N(C)C(=O)[C@@H]3[C@](Cc3ccccc3)(C1=O)N2C(=O)c1ccc(F)cc1	.	-	-	.	.
CCCn1c(=O)c(C(=O)NNC(=O)c2ccc(Cl)cc2Cl)c(O)c2ccccc21	.	-	69.5	.	-
COc1ccc(CCNC(=O)C(=O)c2cn(CC(=O)N3CCCC3)c3ccccc23)cc1OC	.	-	-	.	.
COc1cc(/C=C/C(=O)c2ccc3c(c2)OCO3)cc(Cl)c1O	.	-	134.7	.	-
CCC(C)(C)c1ccc(OCCCC[n+]2cccc(C)c2C)c(C(C)(C)CC)c1	-	-	-	-	22
O=c1[nH]c2ccccc2nc1/C=C(\O)c1cccs1	-	-	224	-	-
COc1cc(OC)cc(C(=O)NCC(=O)OCc2cc(=O)oc3cc(OC)ccc23)c1	-	104.8	-	-	-
O=C(c1ccco1)N1CCN=C1SCc1ccccc1Cl	-	101.1	-	-	-
CCCN1C(=O)/C(=C/c2c(N3CCNC(=O)C3CC(=O)OCC)nc3c(C)cccn3c2=O)SC1=S (configuration not stated)	11.6	-	190.9	28.3	-
COc1ccc(/C=C2/SC(=O)N(NS(=O)(=O)c3ccccc3)C2=S)cc1OC	-	52	-	-	-
C=CC(=O)Oc1ccc(N2Cc3ccccc3C2=O)cc1	.	97.5	-	.	.
CC(=O)Nc1ncc(Sc2ccc([N+](=O)[O-])cc2)s1	.	-	-	.	.
CCCCCN1C(=O)/C(=C/c2c(N3CCc4ccccc4C3)nc3ccccn3c2=O)SC1=S	.	-	-	.	.
SMILES	TRPML3 agonist	CRFR2-BP antag	CRFR2-BP ag	zfTRPN1 agonist	GPR7 antag
CC(C)c1ccc(NC(=S)NN2CCOCC2)cc1	-	50	83	-	-
CCN(CC)c1ccc(/C=C(/C#N)C(=O)NCc2ccccc2)o1	14	-	141	-	-
Cc1nn(-c2ccccc2)c(C)c1/C=N/n1c(-c2ccccc2Br)n[nH]c1=S	-	71	-	-	-
Cc1ccccc1NC(=O)Cc1nnc(SCC(=O)N2CCOCC2)n1C	.	-	-	.	-
Cc1c(C=O)c2cc(OCc3ccccc3)ccc2n1C	.	-	-	.	-
Cn1cccc1/C=C1\CC(C(C)(C)C)C/C(=C\c2cccn2C)C1=O (configuration not stated)	-	-	79.0	-	-
N#CC1=C(N)OC2=C(CC/C2=C\c2ccccc2)C1c1ccccc1 (configuration not stated)	-	-	300.5	-	-
O=C(CN1c2cccc3cccc(c23)S1(=O)=O)NC1CCCCC1	.	69.9	-	.	.
N#C/C(=C\c1ccc(O)c(O)c1)C(=O)NCCc1ccccc1	.	-	-	.	.
O=C1/C(=C\c2cccc([N+](=O)[O-])c2O)SC(=S)N1Cc1ccccc1	.	77.0	-	.	-
CCOc1ccccc1N(C)C(=O)Cn1ncc2c([nH]c3ccccc32)c1=O	.	94	-	.	-
O=c1cc(-c2ccccc2)nc(/C=C/c2ccccc2)[nH]1	-	-	-	-	-
O=C1OCC2=C1C(c1ccc(F)cc1)c1cc3c(cc1N2)OCO3 (configuration not stated)	-	-	-	-	19
Cc1ccc(SCC(=O)Nc2cc([N+](=O)[O-])ccc2O)cc1	19.4	92.0	80.0	24.4	-
CN1CCN(CC(=O)Nc2cc(N(C)C)nc3ccccc23)CC1	-	58.0	-	-	-
C[C@@H](C(=O)NC1CCCCC1)N1C(=O)N2CCc3c([nH]c4ccccc34)[C@@]2(C)C1=O	.	-	-	.	-
CCOC(=O)N1CCN(Cc2cn[nH]c2-c2cccc3ccccc23)CC1	-	-	-	-	-
CN(CC(=O)Nc1ccc(Cl)c(Cl)c1)C(=O)C1CCCC1	.	-	-	.	.
COc1ccc2nc(SCC(=O)NC3CC3)c(C#N)cc2c1	.	-	-	.	-
O=C(CCNC(=O)c1ccccc1)NCCCc1ccccc1	.	-	-	.	.
COc1ccc(NC(=O)CN(C)C(=O)CSc2ccc3c(c2)OCCO3)cc1	.	-	180.5	.	-
CCc1cc(C(=O)OC)c(NC(=O)CCC(=O)O)s1	-	-	-	-	-
Cc1ccc(C(=O)OCC(=O)N2CCC(c3ccccc3)=N2)cc1	.	-	-	.	.
COc1ccc(N2Cc3ccccc3C2=O)cc1	.	-	-	.	-
CC(Nc1ccc(Br)cc1)C(=O)Nc1cccc(S(=O)(=O)N2CCOCC2)c1 (configuration not stated)	.	90	-	.	.
SMILES	TRPML3 agonist	CRFR2-BP antag	CRFR2-BP ag	zfTRPN1 agonist	GPR7 antag
O=C(c1ccccc1)N1CCN(c2ncccn2)CC1	.	-	-	.	-
COc1ccc(C(=O)C=Cc2ccc3c(c2)OCO3)cc1OC	.	-	-	.	.
O=C1CC(c2ccc3ccccc3c2)NN1 (configuration not stated)	.	-	-	.	.
CCOc1ccc(N=C2NC(=O)S/C2=C\c2ccc(N(C)C)cc2)cc1	-	-	-	-	-
COc1ccc(NC(=O)c2c(F)cccc2F)cc1S(=O)(=O)Nc1ccc(Br)cc1	-	63	-	-	-
CCN(CC(=O)Nc1ccc2c(c1)OCCO2)C(=O)c1ccc(CS(C)(=O)=O)cc1	.	-	-	.	.
